The values below come from publication PMC3008344 (Molecular nutrition & food research, 2009).

pIC50: −log10 of the molar value.

Assay [1] has as its system MDA-MB-231-GFP human breast cancer cells. In words: Annexin V-PE apoptosis assay. Format: cell-based. Particulars: MDA-MB-231-GFP cells; for Induction of apoptosis (annexin V-PE positive cells): 5 day treatments.
The subject of another assay is Survivin. In words: Western blot of Survivin protein expression. Format: cell-based, human. Particulars: MDA-MB-231-GFP cells; for Survivin protein expression: 5 days. The method in brief:
(§1)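 Whole-cell extracts came from the same 5-day-treated MDA-MB-231-GFP samples (2% FBS) used for annexin V analysis. Blots were incubated overnight at 4°C with primary antibody in 0.1% BSA/TBST against PARP (cleavage), Survivin, DR5 or GAPDH. After TBST washes they were probed with HRP-conjugated secondary antibody.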
On the technique in general: Immunoblotting shows a protein as a band on a membrane.

The subject of assay [2] is MDA-MB-231-GFP human breast cancer cells. In words: Visible lung metastases counted at sacrifice. Format: in vivo, Nu/Nu female BALB/c mice. As to conditions: 500 mg/kg diet each, control 70%.
The subject of assay [3] is BALB/c 66cl-4-GFP mouse mammary cancer cells. Particulars: formulated in liposomes, oral gavage, BALB/c 66cl-4-GFP cells; cited from earlier work.
Assay [4] deals with MDA-MB-231-GFP tumor tissue. In words: Tumor immunohistochemistry: TUNEL apoptosis. Format: in vivo, Nu/Nu female BALB/c mice. As to conditions: tumor tissue from 5 mice/group, 500 mg/kg diet. An outline of the steps: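 Xenografts came from female Nu/Nu BALB/c mice carrying s.c. MDA-MB-231-GFP tumours in matrigel. From ~25 mm3, mice were fed for 24 days a tocopherol-stripped AIN-76A basal diet (33 IU all-rac-α-tocopherol acetate/kg) with or without 500 mg/kg test vitamin E form. TUNEL (ApopTag) staining was done on deparaffinised 5 μm sections of formalin-fixed tumours. Brown nuclei were scored in 15 fields (400×) per tumour, 5 mice/group; Mann-Whitney test.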

Another assay concerns PARP. In words: Western blot of PARP cleavage. The format is cell-based, human. Particulars: MDA-MB-231-GFP cells; for PARP cleavage: 5 days. The method in brief: as §1
For assay [5], the system named is MDA-MB-231-GFP tumor tissue. In words: Tumor immunohistochemistry: Ki-67 proliferation. Format: in vivo, Nu/Nu female BALB/c mice. Particulars: tumor tissue from 5 mice/group, 500 mg/kg diet. An outline of the steps:
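Female Nu/Nu BALB/c mice (6 weeks) received 2 × 10^6 MDA-MB-231-GFP cells s.c. (inguinal) in 50% matrigel. At ~25 mm3 they were randomised (10/group) to tocopherol-stripped AIN-76A diet with 33 IU all-rac-α-tocopherol acetate/kg, ± test form at 500 mg/kg, for 24 days. Formalin-fixed tumours were cut into 5 μm sections and stained for Ki-67. Positive cells were counted in 5 fields (400×) per tumour, 5 mice/group; Mann-Whitney test.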

The subject of assay [6] is MDA-MB-231-GFP human breast cancer cells. Briefly: Colony formation assay. Particulars: for pIC50: Homo sapiens, 240 h, read-out: IC50 for inhibition of colony formation; for Effect on colony formation: MDA-MB-231-GFP cells, 10 days, 10–40 μM range tested. The format is cell-based. The method in brief: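 MDA-MB-231-GFP cells were seeded at 1000 per 100 mm plate in 2% FBS medium and grown 3 days to form small colonies. They were then treated 10 days with test compound at 10–40 μM (positive control 5–15 μM) or DMSO/ethanol (1:4) vehicle. Colonies were methanol-fixed, stained with 0.1% methylene blue and counted by image analysis. Survival (%) = colonies treated/control × 100. IC50 came from survival curves; mean ± SD, ≥2 experiments.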

The test system of a further assay is DR5. Briefly: Western blot of DR5 protein expression. Format: cell-based, human. As to conditions: MDA-MB-231-GFP cells; for DR5 protein expression: 5 days.
Assay [7] relates to human MDA-MB-231 breast cancer cells. Particulars: supplemented in the diet, MDA-MB-231 cells; cited from earlier work.

`Cc1c(O)cc2c(c1C)O[C@](C)(CCC[C@H](C)CCC[C@H](C)CCCC(C)C)CC2` [γT, RRR-γ-tocopherol]: the “Induction of apoptosis (annexin V-PE positive cells)” value in [1] is “induced dose-dependent apoptosis”. Besides, in the assay on Survivin, the Survivin protein expression entry is given as “downregulation of anti-apoptotic Survivin”. The “Incidence of visible lung metastases” value in assay [2] is 30%. In assay [3], the “Tumor growth in syngeneic mouse model” value is given as “suppressed tumor growth”. Moreover, the “Increase of TUNEL positive cells in tumor in comparison to control group” value (shortened to “Increase of TUNEL positive cells”) in assay [4] worked out at 1.9 fold. Besides, the PARP cleavage entry with PARP is “PARP cleavage”. Also, the “Decrease of Ki-67 positive cells in tumor in comparison to control group” value (“Decrease of Ki-67 positive cells” for short) in [5] is recorded as “no significant difference”. Moreover, the negative-log IC50 (pIC50) (as a rule, the negative decadic logarithm of the IC50, by convention in mol/L) in assay [6] was 4.93. In the assay with DR5, the DR5 protein expression entry is given as “upregulation of pro-apoptotic death receptor DR5”.

As to `Cc1c(C)c2c(c(C)c1O)CC[C@@](C)(CCC[C@H](C)CCC[C@H](C)CCCC(C)C)O2` [αT, RRR-α-tocopherol], the “Block of α-TEA-induced apoptosis by αT” value in assay [1] (10 μM αT plus 10 μM α-TEA, 5 days) is recorded as 70%. The “Block of γT-induced apoptosis by αT” value in assay [1] (10 μM αT plus 40 μM γT, 5 days) was determined as 60%. Also, in the assay with Survivin, the “Effect of αT co-treatment on γT- and α-TEA-induced downregulation of Survivin” value is listed as “blocked”; the Survivin protein expression entry is given as “did not downregulate Survivin”. Also, the “Incidence of visible lung metastases” value in [2] is recorded as 60%. Besides, the “Increase of TUNEL positive cells” value in assay [4] was “but not in the αT or αT + γT groups”. In the assay with PARP, the “Effect of αT co-treatment on γT- and α-TEA-induced cleavage of PARP” value is on record as “blocked”; the PARP cleavage result is on record as “did not cause cleavage of PARP”. The “Decrease of Ki-67 positive cells” value in [5] is reported as “but not αT or αT + γT groups”. Also, the “Effect on colony formation” value in assay [6] is “no inhibitory effect”. In the assay with DR5, the “Effect of αT co-treatment on γT- and α-TEA-induced upregulation of DR5” value is “blocked”; the DR5 protein expression result was “induced an increase in DR5 protein expression”.

`Cc1c(C)c2c(c(C)c1OCC(=O)O)CC[C@@](C)(CCC[C@H](C)CCC[C@H](C)CCCC(C)C)O2` [α-TEA, RRR-α-tocopherol ether-linked acetic acid analog]: the “Induction of apoptosis (annexin V-PE positive cells)” value in assay [1] is “induced dose-dependent apoptosis”. The Survivin protein expression entry with Survivin is “downregulation of anti-apoptotic Survivin”. Also, in assay [2], the “Incidence of visible lung metastases” value worked out at 30%. Moreover, the “Tumor growth in syngeneic mouse model” value in assay [3] is “suppressed tumor growth”. Besides, the “Increase of TUNEL positive cells” value in assay [4] is on record as 2.1 fold. In the assay on PARP, the PARP cleavage result is reported as “PARP cleavage”. The “Decrease of Ki-67 positive cells” value in assay [5] was 39%. Besides, the pIC50 in assay [6] was 5.32. For the same compound, the DR5 protein expression result in the assay with DR5 was “upregulation of pro-apoptotic death receptor DR5”.

Regarding `Cc1c(C)c2c(c(C)c1O)CCC(C)(CCCC(C)CCCC(C)CCCC(C)C)O2` (racemic) [all-rac-αT, all-racemic-α-tocopherol], the Survivin protein expression entry in the assay with Survivin is recorded as “did not downregulate Survivin”. The “Incidence of visible lung metastases” value in assay [2] is 30%. In addition, in [3], the “Tumor growth in syngeneic mouse model” value is “suppressed tumor growth”. Moreover, in assay [4], the “Increase of TUNEL positive cells” value is 2.1 fold. For the same compound, the “Tumor burden in xenograft model” value in assay [7] is “reduced tumor burden”. For the same compound, the PARP cleavage entry in the assay on PARP was “did not cause cleavage of PARP”. Also, the “Decrease of Ki-67 positive cells” value in [5] is given as 23%. The “Effect on colony formation” value in assay [6] is recorded as “no inhibitory effect”. Also, the DR5 protein expression entry in the assay with DR5 is “induced an increase in DR5 protein expression”.
